The subject of data set [1] is A549. The data set can be described thus: Cytotoxicity against human A549 cells transfected with NF-kappaB assessed as reduction of cell viability relative to control. The format is cell-based. On the set-up: concentration or dose not given beside the values.
The subject of data set [2] is A549. Kind of data set: Cytotoxicity against human A549 cells after 48 hrs by MTT assay. The format is functional, cell-based. In short, it runs like this: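 A549 cells grown in RPMI with 5% FBS and 1% penicillin-streptomycin. Seeded at 4000 cells/well, attached overnight, then exposed to compound at 0.01–100 µmol for 48 h. MTT added for 4 h, formazan dissolved in DMSO, absorbance read at 570 nm. Mean of at least three independent experiments, each in triplicate.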
On the technique in general: Tetrazolium assays rely on reduction of a dye to a coloured formazan, in cell work by metabolically active cells.

Data set [3] can be described thus: Inhibition of TNF-alpha-induced NF-kappaB (unknown origin) activation transfected in human A549 cells after 7 hrs by bright-glo luciferase reporter gene assay. The format is cell-based. In outline: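 A549 cells co-transfected with pNF-κB-Luc and pSV-β-galactosidase (internal control) using lipofectamine. Medium changed at 6 h, cells cultured a further 6 h, then given TNF-α 15 ng/ml and compound together for 7 h. Read-out is Bright-Glo luciferase, corrected for background and viability and expressed relative to TNF-α-only cells. IC50 from a variable-slope sigmoidal fit.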
(A reporter such as luciferase makes a cellular process visible.)

A value given as a limit tells only on which side of the number the result lay.

For the compound `CC1(C)C[C@@H](O)[C@]2(C(=O)O)CC[C@]3(C)C(=CC[C@@H]4[C@@]5(C)CC[C@H](O)C(C)(C)[C@@H]5CC[C@]43C)[C@@H]2C1`, the Activity in the data set on A549 [1] was < 5%. The IC50 (with A549 [2]; in data set [3]) was > 10 µmol throughout.
In the case of `CC(C)=CC(=O)O[C@@H]1CC(C)(C)C[C@H]2C3=CC[C@@H]4[C@@]5(C)CCC(=O)C(C)(C)[C@@H]5CC[C@@]4(C)[C@]3(C)CC[C@@]12C(=O)O`, in the data set with A549 [1], the Activity is on record as < 5%. For the same compound, the IC50 in the data set on A549 [2] turned out to be 1.19 µmol; in data set [3] it was 1.56 µmol.
With `C/C=C(\C)C(=O)O[C@@H]1CC(C)(C)C[C@H]2C3=CC[C@@H]4[C@@]5(C)CC[C@H](OC(C)=O)C(C)(C)[C@@H]5CC[C@@]4(C)[C@]3(C)CC[C@@]12C(=O)O`, the Activity in the data set with A549 [1] is reported as < 5%. Also, the figures for the IC50 (with A549 [2]; in data set [3]) were 5.42 µmol and 2.8 µmol, respectively.
Consider `CC(=O)O[C@H]1CC[C@]2(C)[C@H]3CC=C4[C@@H]5CC(C)(C)C[C@@H](OC(=O)C=C(C)C)[C@]5(C(=O)O)CC[C@@]4(C)[C@]3(C)CC[C@H]2C1(C)C`, for which the Activity with A549 [1] is < 5%. The IC50 in the data set on A549 [2] was 4.9 µmol; in data set [3] it was 2.32 µmol.
The corresponding values for `C/C=C(\C)C(=O)O[C@@H]1CC(C)(C)C[C@H]2C3=CC[C@@H]4[C@@]5(C)CC[C@H](OC(=O)c6ccccc6)C(C)(C)[C@@H]5CC[C@@]4(C)[C@]3(C)CC[C@@]12C(=O)O` are < 5%, 7.36 µmol and 5.04 µmol.
The corresponding values for `CC(C)=CC(=O)O[C@@H]1CC(C)(C)C[C@H]2C3=CC[C@@H]4[C@@]5(C)CC[C@H](OC(=O)c6ccccc6)C(C)(C)[C@@H]5CC[C@@]4(C)[C@]3(C)CC[C@@]12C(=O)O` are < 5%, 7.2 µmol and 4.64 µmol.
`C/C=C(\C)C(=O)O[C@@H]1CC(C)(C)C[C@H]2C3=CC[C@@H]4[C@@]5(C)CC[C@H](OC(=O)c6ccccc6Cl)C(C)(C)[C@@H]5CC[C@@]4(C)[C@]3(C)CC[C@@]12C(=O)O`: the Activity with A549 [1] is < 5%. The IC50 in the data set on A549 [2] worked out at 6.8 µmol; in data set [3], 4.18 µmol.
Consider `CC(C)=CC(=O)O[C@@H]1CC(C)(C)C[C@H]2C3=CC[C@@H]4[C@@]5(C)CC[C@H](OC(=O)c6ccccc6Cl)C(C)(C)[C@@H]5CC[C@@]4(C)[C@]3(C)CC[C@@]12C(=O)O`, for which, in the data set with A549 [1], the Activity was < 5%. The IC50 in the data set on A549 [2] amounted to 6.52 µmol; in data set [3], 3.7 µmol.
For `CC1(C)C[C@@H](OC(=O)c2ccccc2Cl)[C@]2(C(=O)O)CC[C@]3(C)C(=CC[C@@H]4[C@@]5(C)CCC(=O)C(C)(C)[C@@H]5CC[C@]43C)[C@@H]2C1`, in the data set with A549 [1], the Activity was < 5%. For the same compound, the IC50 (with A549 [2]; in data set [3]) was > 10 µmol throughout.
As for `CC1(C)C[C@@H](OC(=O)/C=C/c2ccccc2)[C@]2(C(=O)O)CC[C@]3(C)C(=CC[C@@H]4[C@@]5(C)CCC(=O)C(C)(C)[C@@H]5CC[C@]43C)[C@@H]2C1`, in the data set with A549 [1], the Activity is recorded as < 5%. Also, the IC50 in the data set on A549 [2] stood at 3.64 µmol; in data set [3] it was 2.42 µmol.
For the compound `CC(=O)O[C@H]1CC[C@]2(C)[C@H]3CC=C4[C@@H]5CC(C)(C)C[C@@H](OC(C)=O)[C@]5(C(=O)O)CC[C@@]4(C)[C@]3(C)CC[C@H]2C1(C)C`, the Activity in the data set on A549 [1] was < 5%. In addition, the IC50 (in the data set with A549 [2]; in data set [3]) was > 10 µmol in each case.
Regarding `COC(=O)[C@@]12CC[C@]3(C)C(=CC[C@@H]4[C@@]5(C)CC[C@H](O)C(C)(C)[C@@H]5CC[C@]43C)[C@@H]1CC(C)(C)C[C@H]2O`, in the data set with A549 [1], the Activity is listed as < 5%. Moreover, the IC50 (in the data set on A549 [2]; in data set [3]) was > 10 µmol in each case.
Consider `C/C=C(\C)C(=O)O[C@@H]1CC(C)(C)C[C@H]2C3=CC[C@@H]4[C@@]5(C)CC/C(=N\O)C(C)(C)[C@@H]5CC[C@@]4(C)[C@]3(C)CC[C@@]12C(=O)O`, for which the Activity with A549 [1] is < 5%. In addition, the IC50 (with A549 [2]; in data set [3]) was > 10 µmol each time.
As to `CC(C)=CC(=O)O[C@@H]1CC(C)(C)C[C@H]2C3=CC[C@@H]4[C@@]5(C)CC/C(=N\O)C(C)(C)[C@@H]5CC[C@@]4(C)[C@]3(C)CC[C@@]12C(=O)O`, in the data set on A549 [1], the Activity is listed as < 5%. The IC50 (in the data set on A549 [2]; in data set [3]) was > 10 µmol throughout.
For `COC(=O)[C@@]12CC[C@]3(C)C(=CC[C@@H]4[C@@]5(C)CCC(=O)C(C)(C)[C@@H]5CC[C@]43C)[C@@H]1CC(C)(C)C[C@H]2O`, in the data set on A549 [1], the Activity is reported as < 5%. Also, the IC50 (with A549 [2]; in data set [3]) was > 10 µmol each time.
On to `CC1(C)C[C@@H](O)[C@]2(C(=O)O)CC[C@]3(C)C(=CC[C@@H]4[C@@]5(C)CCC(=O)C(C)(C)[C@@H]5CC[C@]43C)[C@@H]2C1`, for which, in the data set with A549 [1], the Activity is < 5%. Further, the values for the IC50 (in the data set on A549 [2]; in data set [3]) were > 10 µmol and 6.42 µmol, respectively.
On to `CC1(C)C[C@@H](OC(=O)c2ccccc2)[C@]2(C(=O)O)CC[C@]3(C)C(=CC[C@@H]4[C@@]5(C)CCC(=O)C(C)(C)[C@@H]5CC[C@]43C)[C@@H]2C1`, for which, in the data set with A549 [1], the Activity is listed as < 5%. In addition, the IC50 (with A549 [2]; in data set [3]) was > 10 µmol in each case.
For the compound `C/C=C(/C)C(=O)O[C@@H]1CC(C)(C)C[C@H]2C3=CC[C@@H]4[C@@]5(C)CCC(=O)C(C)(C)[C@@H]5CC[C@@]4(C)[C@]3(C)CC[C@@]12C(=O)O` [LANTADENE A], in the data set with A549 [1], the Activity is < 5%. Further, the results for the IC50 (in the data set on A549 [2]; in data set [3]) were 2.84 µmol and 1.06 µmol, respectively.
